# Shown are actives, neighbours in structure and some others; about 3.1% of the full set was active somewhere.
# PGC1a acetyl inh – inhibitors of PGC1a acetylation signal, primary screen, cell-based, U2OS, AlphaScreen, inhibitor mode; AlphaScreen anti-acetyl-lysine; with virally co-expressed GCN5 acetyltransferase; inhibition, % at 15.6 µM; 0.17% of 350,000 active; AID 651687, 2012;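 active means every replicate shows inhibition of at least 40%; inconclusive means mean inhibition at least 40% but some replicate below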;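 further: 0% = neutral control wells and 100% = positive control wells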
# FGF22 binding – binders of human FGF22 protein, primary screen, FGF22 synaptogenesis inhibitor project, biophysical, thermal shift, single point. AID 651658, 2012. 1.5% of 340,000 active. Fibroblast growth factor 22 (Homo sapiens), Q9HCT0. activity (Tm shift, normalised), % at 9.99 µM. recombinant FGF22 thermal shift, SYPRO orange fluorescence; percent of sucrose octasulfate shift, DMSO zero;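 active means mean Tm shift, scaled 0 neutral to 100 positive control, at about 1.3% or above, every replicate too, limit read from the data; inconclusive means no clear call, values can overlap the other calls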
# Target sequence (Q9HCT0 whole entry, looked up): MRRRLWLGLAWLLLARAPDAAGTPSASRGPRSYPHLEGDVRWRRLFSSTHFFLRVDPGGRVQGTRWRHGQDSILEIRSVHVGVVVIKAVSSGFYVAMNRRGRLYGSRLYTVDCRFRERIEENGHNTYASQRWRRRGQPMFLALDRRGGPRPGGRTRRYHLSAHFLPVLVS
# FN deposition inh – inhibitors of fibronectin matrix deposition, primary screen, AH1F cells, Alexa488-fibronectin fluorescence, plate reader | inhibition, % at 12.6 µM | AH1F fibroblasts, overnight | 0.086% of 350,000 active;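 active means mean inhibition across replicates of 30% or more, regardless of how many single replicates reach that level; inconclusive means mean under 30% yet at least half of replicates reach 30%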;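 further: positive control wells lacked labelled fibronectin entirely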
#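 Assay system: AH1F fibroblast monolayer, labelled fibronectin deposition. Amount: 10000 cells per well. Also added: labelled fibronectin 24 nM. Compound: single-point pinned compound. Incubation: cell attachment 1 h, compound and FN exposure overnight. Detection: fluorescence after three HBSS washes, excitation 485 nm, emission 525 nm. Read-out: inhibition of fibronectin deposition signal.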
# EWS-Fli block – EWS/Fli-driven NR0B1 reporter inhibitors, primary screen, A673 cells, NR0B1 luciferase, luminescence, MLPCN library; viability-normalised; inhibition, % at 12.6 µM; 0.67% of 350,000 active; AID 651661, 2012;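 active means mean inhibition of at least 50% after viability correction, with every replicate also passing that limit; inconclusive means mean reaches 50% but only one of two replicates passes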;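 further: firefly luciferase signal divided by Alamar Blue viability fluorescence both relative to DMSO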
# Env fusion inh – inhibitors of HIV-1 Env-driven cell-cell fusion, primary screen, HeLa-JRFL effector, CEM21 target cells, luciferase; inhibition, % at 12.3 µM; 1.1% of 360,000 active; AID 651610, 2012;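 active means mean replicate inhibition score of at least 50 and every replicate individually at or above 50; inconclusive means only one of the two criteria met; inactive means mean below 50 and not all replicates reaching 50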;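 further: 0% = plate neutral controls and 100% = maraviroc near 300 nM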
# PAX8 reporter – inhibitors of PAX8-driven TPO luciferase reporter, primary screen, RMG-I cells, single concentration; inhibition, % at 12.6 µM; SteadyGlo, 24 h; 1.2% of 360,000 active;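 active means mean replicate inhibition at least 60% with every replicate also reaching 60%; inconclusive means only one of the two criteria is met; inactive means mean below 60% and not all replicates reaching 60%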;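 further: luciferase light reporting Pax8 driven TPO promoter activity; plate controls were median of neutral control wells for no effect and mitoxantrone controls for full effect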
# An asterisk follows results filed as active; ? = inconclusive; . = no result shown; [ ] = another dose, or the depositor's remark.
SMILES,PGC1a acetyl inh,FGF22 binding,FN deposition inh,EWS-Fli block,Env fusion inh,PAX8 reporter
COc1ccc(C#Cc2ccc([C@@H]3[C@H]4CN(C(=O)Cc5ccncc5)CCCCN4[C@H]3CO)cc2)cc1,6,0,.,.,.,0
CN(C)c1ccc(/C=C/C=C/c2sc3ccccc3[n+]2C)cc1,5,0,-13,48,?,84*
CCC(=NCCCn1ccnc1)c1c(O)n(-c2ccccc2)c(=O)[nH]c1=O,.,0,5,0,3,-9
COc1ccc(-c2ccc([C@@H]3[C@H]4CN(C(=O)Cc5ccccc5)CCCCN4[C@H]3CO)cc2)cc1,5,0,.,.,.,-3
Cc1c(NC(NC(=O)CF)C(Cl)(Cl)Cl)c(=O)n(-c2ccccc2)n1C (centres undefined),35,43*,-1,5,-18,3
c1ccc2c(c1)[IH]c1ccccc1-2,31,0,13,31,-10,64*
CC(=O)OC1C(=O)OCC23CCC4(C)OC4C2OC2CC(OC(=O)C=CC=CC(=O)OCCC1C)C3(C)C21CO1 (centres undefined),.,0,14,50,77*,103*
CC1=CC2OC3CC4OC(=O)C=CC=CC(C(C)O)OCC(O)C(C)CC(=O)OCC2(CC1O)C4(C)C31CO1 (centres undefined),81*,0,8,51*,83*,.
C=C1C(=O)O[C@@H]2C[C@@H](C)[C@@H]3C=CC(=O)[C@@]3(C)[C@@H](O)[C@H]12,47*,0,50*,58*,.,112*
C/C=C(\C)C(=O)N[C@@H](c1ccccc1)[C@@H](O)C(=O)O[C@H]1C[C@@]2(O)[C@@H](OC(=O)c3ccccc3)C3[C@](C)(C(=O)[C@H](OC(C)=O)C(=C1C)C2(C)C)[C@@H](O)C[C@H]1OC[C@@]31OC(C)=O (some centres undefined),-46,0,.,58*,.,.
C/C=C(\C)C(=O)N[C@@H](c1ccccc1)[C@@H](O)C(=O)O[C@H]1C[C@@]2(O)[C@@H](OC(=O)c3ccccc3)C3[C@](C)(C(=O)[C@H](O)C(=C1C)C2(C)C)[C@@H](O)C[C@H]1OC[C@@]31OC(C)=O (some centres undefined),-8,0,.,57*,.,.
Fc1ccc(CNCCc2ccccc2F)cc1,.,0,4,5,-21,1
CC=Cc1ccc2n(c1=O)C[C@H]1[C@H](CO)[C@@H](C(=O)OC)[C@@H]2N1C(=O)CC (mixture of isomers),.,0,.,-5,.,.
COC(=O)C[C@@H]1CC[C@H]2NC[C@H](O)COC[C@@H]2O1,-4,0,-2,0,-16[16.7 µM],-8
O=C(Cc1ccccc1)N1CCCCN2[C@H](C1)[C@@H](c1ccc(C#Cc3ccccc3)cc1)[C@@H]2CO,-18,0,.,.,.,15
COc1ccc(-c2ccc3n(c2=O)C[C@@H]2[C@@H](CO)[C@H](C(=O)O)[C@H]3N2C(=O)c2ccccc2F)cc1,.,0,.,-5,7[16.7 µM],.
Cc1c(NP(=S)(C(C)(C)C)C(C)(C)C)c(=O)n(-c2ccccc2)n1C,.,0,-2,-1,0,-4
Cc1oc(-c2ccc(F)cc2F)nc1CN1C[C@@H]2C[C@@H](C1)c1cccc(=O)n1C2,1,44*,-16,6,5,20
CN1[C@@H]2Cn3c(cccc3=O)[C@H]1[C@@H](C(=O)NCC1CC1)[C@@H]2CO,.,0,.,-5,-2[16.7 µM],-8
CC(O)C1C=CC=CC(=O)OC2CC3OC4C5OC5(C)CCC4(COC(=O)C4OC4(C)C(O)CO1)C2(C)C31CO1 (centres undefined),.,0,15,29,53,103*
CC=Cc1ccc2n(c1=O)C[C@H]1[C@H](CO)[C@@H](C(=O)OC)[C@@H]2N1CC1CCCC1 (mixture of isomers),-5,.,.,-5,.,.
COc1ccc(-n2c(O)c(C(C)=NCCCn3ccnc3)c(=O)[nH]c2=O)cc1,14,.,-1,.,69*,.

# From PubChem BioAssay
